Only some compounds are listed: those with a hit (about 3% of all), similar ones and a draw of the others.
aDG glyco up: alpha-DG glycosylation activation; Pro5-aDG cells, alpha-DG glycosylation AlphaScreen (IIH6); 0% Pro5, 100% B10-LARGE cell signal; activation, % at 10 µM; actives 0.22% (n = 360,000);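 active = activation of at least 8% versus controls, or a plate z-score of at least 8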;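 note: Pro5 are CHO cells carrying HIG-tagged alpha-DG that lacks glycosylation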
JMJD2C inh: blocks human GASC-1 demethylase activity | Q9H3R0 | GST-JMJD2C(1-420) H3K9me3 demethylation, DELFIA europium | actives 0.069% (n = 330,000) | inhibition, % at 2.35 µM;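 active = more than half of a compound's replicate wells show inhibition beyond 50%, single wells judged on their own value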;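 note: signal counts dimethyl H3K9 product captured on neutravidin plate; 0% = median of DMSO wells and 100% = 0.3 times that DMSO median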
GC-A act: GC-A (human) enzyme activation; HEK293 GC-A cells, cGMP TR-FRET, EC30 ANP; 0% at EC30 ANP, 100% saturating ANP; activation, % at 10 µM; AID 1671463; actives 0.14% (n = 370,000); P16066; in the data active = activation above about 40%
NR3A LBD binder: modulates the human NR3A ligand-binding domain | AID 1259313 | Tm shift relative to glycine control, % at 25 µM | NR3A LBD differential scanning fluorimetry, Tm shift; 0% = protein alone, 100% = glycine-bound protein | actives 2.5% (n = 340,000);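 active = melting temperature shift of at least 10% of the positive control shift, at one fixed dose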
GC-B act: GC-B (human) receptor activation. P20594. HEK293-GC-B cells, CNP EC30, cGMP TR-FRET; 0% at EC30 CNP, 100% saturating CNP. activation, % at 10 µM. actives 0.11% (n = 370,000);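 active = activation at 10 µM reaching about 35% in either raw or pattern-adjusted values, limit read from the data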
Target sequence (P20594 whole entry, looked up): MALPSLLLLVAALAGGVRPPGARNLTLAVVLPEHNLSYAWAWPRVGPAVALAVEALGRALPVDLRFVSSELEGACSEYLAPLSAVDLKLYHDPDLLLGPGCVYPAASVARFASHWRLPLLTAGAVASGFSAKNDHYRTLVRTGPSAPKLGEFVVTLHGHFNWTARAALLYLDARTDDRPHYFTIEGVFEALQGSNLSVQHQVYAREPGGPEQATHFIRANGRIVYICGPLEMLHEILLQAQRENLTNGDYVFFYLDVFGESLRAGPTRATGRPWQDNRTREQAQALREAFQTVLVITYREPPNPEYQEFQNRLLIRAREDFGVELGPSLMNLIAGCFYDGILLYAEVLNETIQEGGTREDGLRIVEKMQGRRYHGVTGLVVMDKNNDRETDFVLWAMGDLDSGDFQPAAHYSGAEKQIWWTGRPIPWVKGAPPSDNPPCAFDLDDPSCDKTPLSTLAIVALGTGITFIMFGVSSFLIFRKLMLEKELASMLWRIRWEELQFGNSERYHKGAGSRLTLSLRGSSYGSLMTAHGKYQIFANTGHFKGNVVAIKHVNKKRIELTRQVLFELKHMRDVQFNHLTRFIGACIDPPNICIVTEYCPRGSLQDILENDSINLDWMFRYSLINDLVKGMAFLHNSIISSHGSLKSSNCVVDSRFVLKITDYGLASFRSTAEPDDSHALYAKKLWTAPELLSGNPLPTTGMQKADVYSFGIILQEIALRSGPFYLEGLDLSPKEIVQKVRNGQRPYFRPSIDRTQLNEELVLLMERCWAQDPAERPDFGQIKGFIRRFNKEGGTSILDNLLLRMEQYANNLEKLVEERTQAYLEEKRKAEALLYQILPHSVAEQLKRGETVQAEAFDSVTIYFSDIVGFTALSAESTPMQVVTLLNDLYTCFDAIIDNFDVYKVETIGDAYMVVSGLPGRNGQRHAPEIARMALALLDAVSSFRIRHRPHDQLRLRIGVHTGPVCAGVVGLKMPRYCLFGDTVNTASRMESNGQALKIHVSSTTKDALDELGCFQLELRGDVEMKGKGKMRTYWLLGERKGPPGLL
Lipid droplet: hepatic lipid droplet formation modulation; AML12 mouse hepatocytes, oleate lipid droplets, BODIPY imaging; inhibition, % at 6.5 µM; actives 0.4% (n = 240,000); AID 1656;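 active = lipid droplet intensity inhibited by at least 50%, with more than 500 cells counted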
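Test system: AML12 mouse liver cells; schedule: overnight exposure; technique: high-content imaging of BODIPY-stained droplets and DAPI nuclei; read-out: % inhibition of corrected integrated BODIPY droplet signal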
An asterisk follows results filed as active; · = not tested or not shown.

SMILES	aDG glyco up	JMJD2C inh	GC-A act	NR3A LBD binder	GC-B act	Lipid droplet
COc1ccc(Cl)cc1NC(=S)NCCC(c1ccccc1)c1ccccc1	1	-9	-3	18*	-8	-44
COc1ccc(CCNC(=O)c2ccc3c(=O)n4c(nc3c2)CCC4)cc1OC	0	·	-2	-1	3	·
O=C(CSc1ccc(Cl)cc1)Nc1ccccc1	0	·	-2	·	1	·
C/C(=N/NC(=O)CSc1nnc(-c2ccccc2)n1-c1ccc(Cl)cc1)c1cccc(O)c1	·	·	-23	·	-22	·
Cc1ccc2[nH]c(=O)c(NC(N)=S)nc2c1	0	-4	0	11*	4	·
CCN1C(=O)/C(=C/c2ccc(C)s2)NC1=S	0	-4	35	0	38*	15
C=CCOC(=O)N1CCN(C(=O)c2ccc3nc(C)n(C4CCCC4)c3c2)CC1	·	·	-3	·	-11	·
CC1(C)C=Cc2c(c3c(c4c(=O)c(-c5ccc(O)cc5)coc24)OC(C)(C)CC3)O1	0	-2	-10	-6	-22	31
N=c1c2c(-c3ccccc3)c(-c3ccccc3)n(Cc3ccccc3)c2ncn1C1CCOCC1	·	·	-33	·	-27	·
CCOC(=O)C1=C(c2ccccc2)c2ccccc2N(S(=O)(=O)C(F)(F)F)C1C(=O)OCC (stereo not drawn)	0	·	-4	0	-5	·
CC(C)CCNC(=O)NC(=O)COC(=O)/C=C/c1cnc2ccccc2n1	0	17	-3	11*	-4	-20
O=C(Nc1ccccc1)Nc1cc([N+](=O)[O-])ccc1F	0	12	2	20*	6	5
CCN(CC)S(=O)(=O)c1ccc(N/N=C/c2cccnc2)nc1	0	-19	-1	2	-4	-1
COC(=O)c1cc(S(=O)(=O)N2CCN(c3ccc([N+](=O)[O-])cc3)CC2)c[nH]1	0	3	-16	207*	-15	18
O=C(c1ccco1)N1CC2(CC(c3ccc(Cl)cc3)=NO2)CN1Cc1ccc(Br)cc1 (stereo not drawn)	0	·	0	·	0	·
Cc1[nH]c2ccccc2c1C(=O)c1c(N)[nH]c(C(=O)c2ccccc2)c1-c1ccc(Cl)cc1	·	·	-7	·	-11	·
CC(=O)N1CCOCC1c1cc(C(=O)Nc2ccccc2)no1 (stereo not drawn)	0	·	2	·	3	·
COc1ccc(S(=O)(=O)NC2CCSc3ccccc32)cc1OC (stereo not drawn)	0	9	0	-2	1	-2
Cc1ccc(F)cc1NC(=O)/C=C/c1ccc(S(=O)(=O)N2CCOCC2)cc1	0	·	-7	15*	1	·
CCc1ccc(C2c3[nH]c4ccccc4c3CCN2C(=O)CNC(N)=O)cc1 (stereo not drawn)	0	2	17	1	9	-4
Nc1nc(SCC(=O)Nc2ccc(OC(F)(F)F)cc2)[nH]c(=O)c1NC(=O)c1ccc(Br)o1	0	-10	1	17*	3	-8
NC(=O)c1ccc(N=Nc2c(O)c3ccccc3[nH]c2=O)cc1	·	-2	·	·	·	-5
COC(=O)c1sc(NC(=O)c2c(C)noc2C)nc1C	0	-4	0	-26	-3	-2
O=C(Nc1cccc([N+](=O)[O-])c1)NC1CCCCN(Cc2ccc(Cl)cc2)C1=O (stereo not drawn)	·	·	2	·	-6	·
O=C(O)CS(=O)(=O)c1ccc(Oc2ccc(S(=O)(=O)CC(=O)O)cc2)cc1	·	4	5	11*	1	·
SMILES	aDG glyco up	JMJD2C inh	GC-A act	NR3A LBD binder	GC-B act	Lipid droplet
CCOc1ccc(S(=O)(=O)N(C)CCO)cc1-c1nc2c(C(C)(C)C)nn(C)c2c(=O)[nH]1	0	0	59*	-1	67*	·
Cc1cccc(OCCNC(=S)NC(=O)c2cncc(Br)c2)c1	0	-24	5	10*	-2	-4
COc1ccc2cc(-c3csc(-c4cccnc4)n3)ccc2c1	0	14	-1	26*	-6	-5
Cc1cccc2sc(N(CCN(C)C)C(=O)c3cc(Cl)sc3Cl)nc12	0	-8	-32	11*	-11	-2
OC(c1ccccc1)C(NCCNCc1ccccc1)c1ccccc1 (stereo not drawn)	1	·	-15	0	-5	·
Oc1ccc(/C=N/Nc2cccc(Cl)n2)c(O)c1	0	-2	15	27*	15	7
COCCn1cnc2c1c(=O)n(CC(=O)Nc1cc(C)on1)c(=O)n2Cc1ccccc1	0	8	9	11*	10	·
O=C(c1ccco1)N1CCN(Cc2nnnn2CCc2ccccc2)CC1	0	0	-6	13*	1	·
Cc1nn(-c2ccccc2)c(C)c1-c1ccccc1O	0	5	-4	1	-4	14
O=C(OC(C(=O)Nc1ccc(Cl)c(C(F)(F)F)c1)c1ccccc1)C1=COCCO1 (stereo not drawn)	0	-18	3	13*	-4	-68
O=C(Nc1cccc(NC(=O)c2ccc([N+](=O)[O-])o2)c1)c1ccco1	1	-6	3	1	-3	-3
CC(C)OCCCNc1ncnc2c1[nH]c1ccccc12	5.4*	-10	3	0	9	-12
O=C1/C(=C/c2ccc(F)cc2)Oc2cc(OC(=O)N3CCOCC3)ccc21	0	-8	1	0	-8	34
O=C(NC(=S)Nc1nc(-c2ccccc2)cs1)c1cccs1	0	22	3	28*	-8	-5
CCOc1cc(/C=C(/C#N)C(=O)Nc2ccc(O)cc2)cc(Br)c1O	-1	2	-7	13*	-6	-150
O=C(c1cc(-c2ccccc2)on1)N1CCC(Oc2cccnc2)CC1	·	·	-4	·	-6	·
Cc1[nH]c2ccccc2c1N=Nc1cc(C(=O)O)cc(C(=O)O)c1	0	3	-1	0	-1	4
CCN(CC)c1ccc(C=C2C(=O)OC3(CCCCC3)OC2=O)cc1	0	18	14	18*	5	5
CC(C)C[C@H]1CNC(=S)N1CC1CCCN1C[C@H](CC(C)C)N1C[C@H](Cc2ccc(O)cc2)N(CC2CCCCC2)C1=S (stereo partly drawn)	0	·	2	12*	5	·
NC(=O)[C@@H]1CCCN1C(=O)[C@H]1O[C@@H](n2ccc(N)nc2=O)[C@H](O)[C@@H]1O	·	·	3	·	2	·
CNc1oc(-c2ccccc2)nc1S(=O)(=O)c1ccc(C)cc1	0	4	8	0	3	-2
O=C(NCc1ccccc1)c1nccnc1CO	0	-7	-3	-3	3	-2
O=C(COC(=O)CCc1c[nH]c2ccccc12)Nc1ccc([N+](=O)[O-])cc1	0	1	-1	35*	-9	10
Cc1ccc(NC(=O)COC(=O)C2CCN(c3ccc(C(F)(F)F)cn3)CC2)cc1C	0	1	-1	12*	-9	·
